We go through 36 sequences from the EternaBench riboswitch data.

For this data set, the system named is MS2 coat protein. Put plainly: apparent Kd, MS2 coat protein; higher = weaker binding; RNA-MaP array; FMN 200 µM where present. In a few lines:
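Each design was made on Illumina sequencing-chip clusters by stalled E. coli RNA polymerase and titrated with SNAP-549-labelled MS2 coat protein from 0.7 or 1.5 nM, doubling to 3 µM, in the absence and then the presence of constant ligand. The buffer was 100 mM Tris-HCl pH 7.5, 80 mM KCl, 4 mM MgCl2, BSA, DTT, yeast tRNA and Tween-20. The apparent Kd is the median of filtered per-cluster fits of binding curves, with green signal normalised to red-channel RNA signal and control-cluster median Fmax.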

Setting [1] is: designed as: OFF switch for flavin mononucleotide, no ligand.
Setting [2] is: ligand present: flavin mononucleotide, designed as: OFF switch for flavin mononucleotide.
Setting [3] is: designed as: ON switch for flavin mononucleotide, no ligand.
Where [4] appears, read: ligand present: flavin mononucleotide, designed as: ON switch for flavin mononucleotide.

Broadly, the apparent Kd is a dissociation constant that holds for the conditions of the assay. With “AUAGUUUUUGAGAAGGCAUUUCUUAAGUGAUCUUACUAGUACAUGAGGAUCACCCAUGUUUUGUAUGAGGAUAUCAGUAGGUUG”, the “apparent Kd” value runs as follows: under setting [1], 33.9 nM; under setting [2], 31.7 nM.
As to “CACUCACAUGAGGAUCACCCAUGUCCUAGCAGGUCAGGAUAUAGCUCGGAUGCGUUCAGUCUAGAAGGGACACGUU”, the “apparent Kd” value under setting [3] worked out at 156 nM and the “apparent Kd” value under setting [4] came to 111 nM.
For “UUUAAUUAGUAAGGAUAUACUAGUGAUUAACUUGUAGAAGGUACAGUCUUAUGUAUAACAAAUUAACAUGAGGAUCACCCAUGU”, the “apparent Kd” value under setting [3] is 9.54 nM and the “apparent Kd” value under setting [4] stood at 8.3 nM.
Consider “UUGGACGUCGUAGGUUAUGUAGGAUAUUCCUACAUGAGGAUCACCCAUGUUGACAUGGAAGAAGGACAGAAGGACGAUGUCCAU”, for which the “apparent Kd” value is, setting by setting: under setting [3], 205 nM; under setting [4], 3.92 nM.
Turning to “AAAUAAAGCAGUGUAUUAAUAUAACAUGAGGAUCACCCAUGUAGAAGGCUCGAGCAAUAUGCUCGAGAGGAUAUACAACACUGC”, the “apparent Kd” value reads like this: under setting [1], 7.3 nM; under setting [2], 7.18 nM.
For “GCACGGUAAGUGAGGAUAUACCUCUGGAUACAGAGGUAGAAGGCACAUGAGGAUCACCCAUGUUCCUGCCGUGC” the same measures were 17.2 nM and 92.9 nM.
For “GUGGUGCAUAUACGUGGAGGUACAUGAGGAUCACCCAUGUAAGAGGAUAUGCGGAUACUAGCUCAGCAGAAGGCUUACAAAUGA” the same measures were 13.1 nM and 51.5 nM.
For “GUUGCGUUUGUGAGGAUAUGCUGGUCCUUGGUUCGGCAGAAGGCACAUGAGGAUCACCCAUGUGGUGUUGUUCC” the same measures were 126 nM and 94.7 nM.
As for “GGAUAGGACAGAGGAUAUACGUGCUAGAGACACUAGCAAAAUUUCCUCACAUGAGGAUCACCCAUGUAGAAGGCUGUCCUAUCG”, the “apparent Kd” value under setting [1] is 15.4 nM and the “apparent Kd” value under setting [2] amounted to 405 nM.
For “GGGUACAUCGGAGGAUAUCAUGUAAAUACAUGAGGAUCACCCAUGUCGUUGGAGACAUCGGAGAUUGAGAAGGCCGAUGUACCG”, the “apparent Kd” value under setting [3] was 199 nM and the “apparent Kd” value under setting [4] stood at 339 nM.
In the case of “GGGCCCGGAGGAUAUACAUGAGGAUCACCCAUGUAUUUGGGCCCUAUUGGGCCCGGGUGUAGAAGGCCGGGUUU”, the “apparent Kd” value under setting [1] was 15.7 nM and the “apparent Kd” value under setting [2] was determined as 21.4 nM.
In the case of “GGAUGACAAAGUCAUCCUUAACGAACAUGAGGAUCACCCAUGUAGGAUAUGCAACUCAAAGAGUUGCAGAAGGACAUGUGCCUU”, the “apparent Kd” value was found to be 35.9 nM under setting [1] and 238 nM under setting [2].
Regarding “GUAGCAUACCGAGGAUAUUCAUCCGGAAACGGACAUGAGGAUCACCCAUGUGCAGAAAACUGCUGGGAGAAGGCGGAAUGCUAC”, the “apparent Kd” value is, setting by setting: under setting [3], 89.7 nM; under setting [4], 16.9 nM.
Consider “CAUACACAUGAGGAUCACCCAUGUGAGGAUAUGCGUACGUUGUCCGUAGGCGACGUGCGCAGAAGGCGCGAGGU”, for which the “apparent Kd” value is 37.7 nM under setting [1] and 35.9 nM under setting [2].
Turning to “GAAUACCUAGGAUAUACAUGAGGAUCACCCAUGUUAAUAUUUGCAUAUUCAUCCUCUGGUAGAAGGAGGAAACU”, the “apparent Kd” value was found to be 16.1 nM under setting [1] and 14.6 nM under setting [2].
Regarding “GAAGCACGCAUUAACAUGAGGAUCACCCAUGUCAAAAGACGUGAGGAUAUGGAUCUGAAGAAGAUCCAGAAGGCACUGUGCUAA”, the “apparent Kd” value under setting [3] is 7.39 nM and the “apparent Kd” value under setting [4] turned out to be 5.59 nM.
For “UACAUCUCGUAAGGAUAUACACGAGAUUCAAGUGUAGAAGGUACUAACAUGAGGAUCACCCAUGUAUACAUGGAUAAUAGAUAU” the same measures were 91.6 nM and 59.7 nM.
Take “GUCAGCUCGUCAGGAUAUACAUGAGGAUCACCCAUGUGAUCAAUAGCAGCUUCGGCUGCAUUAAUGUAGAAGGGACGAGCUGAU”: the “apparent Kd” value is, setting by setting: under setting [1], 267 nM; under setting [2], 69.2 nM.
For “GAUGUUUGAGGAUAUACAUGAGGAUCACCCAUGUGUGUCCAUACGCGUGAGUCUUCGUGUAGAAGGCGGGCGUC” the same measures were 14.1 nM and 15.5 nM.
With “CAGUACUGAGGAUAUACAUGAGGAUCACCCAUGUGUUCCAGCUAGGAAACUAGCUAAAGUAGAAGGCAGUACUG”, the “apparent Kd” value under setting [1] was found to be 21.9 nM and the “apparent Kd” value under setting [2] came to 424 nM.
Regarding “CAGAGGAUGUAAGGAUAUCGUCAGGAUAACUGACGAGAAGGUACAUGAGGAUCACCCAUGUAUAUGAAAGAUAAUAAACCUCUG”, the “apparent Kd” value by setting is: under setting [1], 13.5 nM; under setting [2], 18.8 nM.
“CUUUCGUGAGGAUAUCAGUAGUAAAAAUAUAAAAUUACUACUGAGAAGGCACAUGAGGAUCACCCAUGUUCCUC”: the “apparent Kd” value under setting [1] came out at 26 nM and the “apparent Kd” value under setting [2] worked out at 150 nM.
In the case of “CAGAAGUCAGGAUAUGCAUGGCGGGACUUGCGUCGUGGCGUGCAGAAGGGACAUGAGGAUCACCCAUGUGGAGU”, the “apparent Kd” value runs as follows: under setting [1], 173 nM; under setting [2], 251 nM.
For the sequence “GGGCCCGGUGUGAGGAUAUGCCCGGGUAAAUUUGGGCAGAAGGCACAUGAGGAUCACCCAUGUAAGCCGGGCCC”, the “apparent Kd” value reads like this: under setting [1], 13.9 nM; under setting [2], 13.8 nM.
“UGAUAGGACAGAGGAUAUACGUAUAAAUAUCCUUACAUGAGGAUCACCCAUGUAGAAGGCUGUCCUAUCUAAGUCGGAAACGAC”: the “apparent Kd” value by setting is: under setting [1], 5.96 nM; under setting [2], 10.3 nM.
For “GGUACUCAAAGAGUACCAAUACGAACAUGAGGAUCACCCAUGUAGGAUAUGCUACUCAAAGAGUAGCAGAAGGACAUGUGCCUG” the same measures were 17.9 nM and 95.1 nM.
Take “UUUUUGUGAGGAUAUCAGUAGUAAAUAAAUAAAAUUACUACUGAGAAGGCACAUGAGGAUCACCCAUGUUUUUU”: the “apparent Kd” value came to 40.4 nM under setting [1] and 95.1 nM under setting [2].
As for “CCUGUAAUCCUAUAGGCUUGUUACAUGAGGAUCACCCAUGUCAAGGAUAUAACGUUAAGCUCAUGUUAGAAGGUGACAUGUGGU”, the “apparent Kd” value came out at 164 nM under setting [1] and 58.6 nM under setting [2].
For “AAGAGUAGAGGAUAUACGAAAAAAGAGUCGAAAGACUCGGGACAUGAGGAUCACCCAUGUAGAAGGCUACUCAA” the same measures were 25.4 nM and 120 nM.
“AAUUAUAGGUAGAAGGUACUGUAUUAUGUGUUGUAAGGAUAUACUAUAUUAUUAGUUCUCAAGUUACAUGAGGAUCACCCAUGU”: the “apparent Kd” value came out at 10.3 nM under setting [3] and 8.02 nM under setting [4].
As to “GUCGAGUGAGGAUAUGGUGAGUAGUGCCAGAGCGCUGCUCACCAGAAGGCACAUGAGGAUCACCCAUGUAUGUC”, the “apparent Kd” value was 12.9 nM under setting [1] and 20.8 nM under setting [2].
Regarding “UAUGGUAAAGUCAGGAUAUACGUACAUCAUUCUAGGUAGAAGGGACAUGAGGAUCACCCAUGUAUGGUAGUGUU”, the “apparent Kd” value under setting [1] was found to be 62.2 nM and the “apparent Kd” value under setting [2] is 67.6 nM.
As for “UACAUGAGGAUCACCCAUGUUAACAUGGAGUUGUUAUAUCUGAGAAGGGUAAUAUUACAUUAAGUACAGGAUAUCAAUGAUGUU”, the “apparent Kd” value reads like this: under setting [1], 45.2 nM; under setting [2], 18.4 nM.
For “UCCACUGCUGAGAAGGGAUACGUCUGGGUCGCAUCAGGAUAUCGAUACAGUGCAGCAUGAGGACAUGAGGAUCACCCAUGUGUG”, the “apparent Kd” value reads like this: under setting [3], 102 nM; under setting [4], 49.6 nM.
“UGUCGUAGCAGAGGAUAUUACAUGAGGAUCACCCAUGUAUGAACCAAUAGCUGGAAACAGCAAUGUAAGAAGGCUGCUCCGACA”: the “apparent Kd” value reads like this: under setting [1], 13.2 nM; under setting [2], 158 nM.
For the sequence “CACCGGCCCUAUAUGUUCUAGACAUGAGGAUCACCCAUGUAUAGAAGGGUCUUCGCGAAACGCAGACAGGAUAUGUACAGGAGU”, the “apparent Kd” value reads like this: under setting [1], 6.08 nM; under setting [2], 9.13 nM.
